Rows were chosen to be rich in hits. Some 3% of all compounds tested hit in one or more screens of this group.
Insulin prom inh – TRM-6 insulin promoter activity inhibition. TRM-6 cells (human fetal islet line), insulin promoter-eGFP reporter, imaging; reporter expression induced with tamoxifen. inhibition, % at 2 µM. 0.9% of 130,000 active. AID 1273;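 active means inhibition above the mean plus 3 SD, with well images judged a real hit on visual review, cut at about 60% in these data, passing the limit was not always enough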
RAM network inh – yeast RAM network inhibition; S. cerevisiae dse1pr::URA3 reporter, 5-FOA growth OD615, 2 d; analog-sensitive cbk1-as2 kinase mutant strain; 1.8% of 190,000 active; inhibition, % at 50 µM;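 active means inhibition above a set limit, 3 SD over mean compound inhibition, cut at about 8.4% in these data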;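 further: 0% = DMSO-only wells with no growth and 100% = 10 µM 1-NA-PP1 full growth; inhibition rescues growth on 5-FOA so higher OD means more RAM inhibition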
Yeast life ext – extends the lifespan of yeast. S. cerevisiae growth with nicotinamide, OD615; deaD strain in restrictive glucose medium. inhibition of the nicotinamide effect, % at 10 µM. 0.68% of 130,000 active;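 active means inhibition above a set limit, placed 3 SD over the median of all compounds, cut at about 26% in these data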;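 further: 0% = nicotinamide-treated wells and 100% = cells grown without nicotinamide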
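Assay system: engineered S. cerevisiae DeaD replicative-lifespan strain, galactose-grown log-phase cells; medium: restrictive CSMM-D dextrose medium; also added: nicotinamide, 1.5 mM, co-present with compound; schedule: 48 h compound exposure at 30 °C, humidified; detection: absorbance at 615 nm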
Insulin prom up – MIN6 insulin promoter up-regulation; MIN6 insulin promoter-GFP reporter, high-content imaging; stronger effect = higher value; z-score at 5 µM; 0.3% of 190,000 active;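 active means z-score above 3 at 5 µM with at least 500 cells counted in the well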
BB579 growth dn – chemicals that inhibit yeast BB579 growth in restrictive medium (lifespan-shortening candidates); S. cerevisiae BB579 growth, OD615, 48 h; inhibition, % at 10 µM; 0.51% of 140,000 active; AID 804;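 active means inhibition above a set limit, 3 SD over the mean compound inhibition, cut at about 44% in these data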
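System: Saccharomyces cerevisiae DeaD strain BB579, replicative lifespan model yeast | Buffer or medium: Restrictive glucose-based CSMM-D medium | Times: 4 h preincubation and 48 h exposure at 30 °C | Detection: OD615 turbidity measurement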
* = called active by the depositor; ! = not active in a repeat.

How did CN(C)CC(C(=O)c1ccccc1)c1ccccc1 (stereo not given) do in these assays?
RAM network inh: 1; Yeast life ext: 101*; Insulin prom up: -0.68; BB579 growth dn: -38

How did Cn1c(=O)c2c(nc(Sc3ncnn3CC(=O)NC3CCCCC3)n2C)n(C)c1=O do in these assays?
Insulin prom up: -0.32

How did CCc1ccccc1NC(=O)/C(C#N)=C\c1ccc(Sc2ccccc2)o1 do in these assays?
Insulin prom inh: 3; RAM network inh: 4; Yeast life ext: -4; Insulin prom up: 0.09; BB579 growth dn: -3

Results for O=C(COc1c(Br)cc(Br)c2cccnc12)N1CCc2ccccc2C1 ?
Insulin prom inh: 8; RAM network inh: 1; Yeast life ext: -15; Insulin prom up: -0.8; BB579 growth dn: 99*

What do the screens show for `CCCCCCN1C2=NCCN2c2ccccc21`?
Insulin prom inh: 84*; RAM network inh: 1; Yeast life ext: -3; Insulin prom up: -0.49; BB579 growth dn: -8

What do the screens show for `CC(C)(C)c1ccc(C(=O)NNc2cc(Cl)cc(Cl)c2)cc1`?
Insulin prom up: -0.89

What do the screens show for `CCOC(=O)C(=NCCCN(C)C)NNc1ccc(Br)cc1`?
Insulin prom inh: -17; RAM network inh: -2; Yeast life ext: -10; Insulin prom up: -0.14; BB579 growth dn: 92*

What do the screens show for `Cc1ccc(N2C=Nc3ccc(C)c4nc(C)cc2c34)cc1`?
Insulin prom inh: 85*; RAM network inh: 1; Yeast life ext: -4; Insulin prom up: 0.02; BB579 growth dn: 6

Results for COc1ccc(/C=C/C(=O)c2ccccc2O)cc1 ?
Insulin prom inh: 23; RAM network inh: 2; Yeast life ext: -3; Insulin prom up: -0.02; BB579 growth dn: -15

How did CCCC(=O)NC(=S)Nc1ccc(Cl)cn1 do in these assays?
Insulin prom inh: 83*; RAM network inh: 1; Yeast life ext: -16; Insulin prom up: 1.1; BB579 growth dn: 4

Results for CC(C)(C)c1nnc(NC(=O)CN2C(=O)C3C4C=CC(C4)C3C2=O)s1 (stereo not given) ?
Insulin prom inh: 75*; RAM network inh: 0; Yeast life ext: -15; Insulin prom up: 0.24; BB579 growth dn: -32

Results for COc1ccc2c(=O)c3c(=O)n(Cc4ccco4)c(-c4ccc(C)cc4)nc3oc2c1 ?
Insulin prom inh: 29; RAM network inh: 7; Yeast life ext: 47*; Insulin prom up: -0.74; BB579 growth dn: -38

What do the screens show for `CC(C)(C)n1nnnc1C(c1cccnc1)N(Cc1ccccc1)Cc1ccco1` (stereo not given)?
Insulin prom inh: -7; RAM network inh: 0; Yeast life ext: -10; Insulin prom up: 0.22; BB579 growth dn: -35

How did COc1ccc(C(=O)OCn2nnc3ccccc3c2=O)cc1OC do in these assays?
Insulin prom inh: 28; RAM network inh: 8.8*; Yeast life ext: -23; Insulin prom up: 1.5; BB579 growth dn: -26

What do the screens show for `Cc1cc(Oc2ccc(Br)cc2)nc(SCC(=O)c2ccccc2)n1`?
Insulin prom inh: 14; RAM network inh: 5; Yeast life ext: 4; Insulin prom up: -0.17; BB579 growth dn: -64

Results for O=C(N/N=C1/CC2C=CCC12)c1ccco1 (stereo not given) ?
Insulin prom inh: 32; RAM network inh: 2; Yeast life ext: 2; Insulin prom up: 1.6; BB579 growth dn: 0

How did OCCNc1ncnc2c1c(-c1ccccc1)c(-c1ccccc1)n2Cc1ccco1 do in these assays?
Insulin prom inh: 28; RAM network inh: 1; Yeast life ext: 12; Insulin prom up: -0.8; BB579 growth dn: -40

Results for COc1cccc(Oc2ccc(N/C=C/C(=O)C(C)(C)C)cc2)c1 ?
Insulin prom inh: 75*; RAM network inh: 5; Yeast life ext: 21; Insulin prom up: 0.23; BB579 growth dn: -50

Results for CC(=Nc1ccc(C)cc1)c1sc2ccccc2c1O ?
Insulin prom inh: 26; RAM network inh: 1; Yeast life ext: -7; Insulin prom up: 0.59; BB579 growth dn: -4

What do the screens show for `CNC(=S)N/N=C(\C)c1ccc(N2CCOCC2)cc1`?
RAM network inh: 0; Yeast life ext: -6; Insulin prom up: 0.87; BB579 growth dn: 70*

Results for COc1cc2c(=O)n(Cc3ccco3)c(=O)n(CC(=O)c3cccc(Br)c3)c2cc1OC ?
Insulin prom inh: -32; RAM network inh: 4; Yeast life ext: -11; Insulin prom up: -0.39; BB579 growth dn: -47

How did O=C(Cn1c(=S)[nH]c2ccccc2c1=O)N1CCN(c2ccc(F)cc2)CC1 do in these assays?
Insulin prom inh: 0; RAM network inh: 5; Insulin prom up: -0.23

How did COc1ccc(-n2c(Cc3cccn3C)nnc2SCC(=O)Nc2ccccc2)cc1 do in these assays?
RAM network inh: 9.8*; Yeast life ext: -7; Insulin prom up: -0.52; BB579 growth dn: 3

How did COc1ccccc1N1C(=O)CC1(C#N)c1ccc(OCc2ccccc2)cc1 (stereo not given) do in these assays?
Insulin prom inh: 5; RAM network inh: 7; Yeast life ext: 13; Insulin prom up: -0.08; BB579 growth dn: -36

How did COc1ccc(O)c(-c2cc(-c3cccc(Br)c3)n[nH]2)c1 do in these assays?
RAM network inh: 10*; Yeast life ext: -21; Insulin prom up: -0.21; BB579 growth dn: 9

How did Cc1oc(C)c2c(=O)ccc3c(c12)OC(N)=C(C#N)C3c1ccccc1Cl (stereo not given) do in these assays?
RAM network inh: 8.8*; Yeast life ext: 6; BB579 growth dn: -44

How did N#CSCC(=O)c1cccc2ccccc12 do in these assays?
Insulin prom inh: -197; RAM network inh: -1; Yeast life ext: 0; Insulin prom up: -0.26; BB579 growth dn: 84*

What do the screens show for `O=c1c2sc(-c3ccccc3)cc2nc2n1CCC2`?
Insulin prom inh: 56; RAM network inh: 5; BB579 growth dn: 83*

Results for CC(C)C(OC(=O)CN1C(=O)COc2ccccc21)C(=O)NC1CCCC1 (stereo not given) ?
RAM network inh: 1; Yeast life ext: 34*; Insulin prom up: -0.31; BB579 growth dn: -8

Results for Cc1ccccc1-n1ncc(C(C)NC(=O)c2ccccc2)c1C (stereo not given) ?
RAM network inh: 0; Insulin prom up: 0.12

How did COc1ccc(C(=O)c2ccc(CC(=O)O)s2)cc1 do in these assays?
RAM network inh: 0; Insulin prom up: -2.6

What do the screens show for `O=C1C(=O)N(CCN2CCOCC2)C(c2ccccn2)/C1=C(/O)c1ccccc1` (stereo not given)?
Insulin prom inh: 29; RAM network inh: 1; Yeast life ext: 26*; Insulin prom up: 1.7; BB579 growth dn: -25

How did COc1ccc(Cl)cc1S(=O)(=O)N1CCN(c2ccc(F)cc2)CC1 do in these assays?
Insulin prom inh: 19; RAM network inh: 2; Yeast life ext: -13; Insulin prom up: 0.2; BB579 growth dn: -28

What do the screens show for `Cc1ccc(C(=O)NCCCn2ccnc2)cc1[N+](=O)[O-]`?
Insulin prom inh: 33; RAM network inh: 3; Yeast life ext: 7; Insulin prom up: 5.5*; BB579 growth dn: -28

Results for Clc1ccc2nc(N3CCCCC3)sc2c1 ?
RAM network inh: -1; Yeast life ext: -5; Insulin prom up: -0.22; BB579 growth dn: -28

How did CCCC(CCC(=O)Nc1cccc([N+](=O)[O-])c1)C(=O)O (stereo not given) do in these assays?
Insulin prom up: 0.09

How did COc1ccc(CN2C(=O)CS/C2=N/N=C/c2ccccc2)cc1 do in these assays?
Insulin prom up: -0.56

Source: PubChem BioAssay
